Laboratory results reported in ChEMBL document CHEMBL1772981, “Discovery of 2-arylbenzoxazoles as upregulators of utrophin production for the treatment of Duchenne muscular dystrophy” (J Med Chem, 2011).
In brackets after ≈: the same amount, converted by molar mass.

Experiments:
[1] = species on record: Mus musculus; assay: Activation of UTRN promoter in mouse H2K cells assessed as upregulation of UTRN production after 48 hrs by luciferase reporter linked assay; format: functional, cell-based; conditions: Mus musculus, H2K, 48 h
In short: (§1)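 H2K myoblasts stably carrying a utrophin (UTRN) promoter–luciferase reporter were plated 24 h before dosing and exposed to compound for 48 h. Luciferase was read by luminescence (Steady-Glo). The primary screen was at 10 μM and the secondary at six concentrations for EC50, both in triplicate. Non-EC50 values are % of the reference upregulator's maximum, given with the concentration at maximum.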

[2] = species on record: Mus musculus; assay: Activation of UTRN promoter in mouse H2K cells assessed as upregulation of UTRN production at 10 uM after 48 hrs by luciferase reporter linked assay; format: functional; in short: as §1
[3] = species on record: Mus musculus; assay: Activation of UTRN promoter in mouse H2K cells assessed as upregulation of UTRN production at 10 uM after 72 hrs by RT-PCR analysis; format: functional
In short: (§2)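 H2K cells were seeded at 25000 per well, left 24 h, then dosed for 72 h in 1% DMSO final. Total RNA was extracted and reverse transcribed. qPCR used an amplicon spanning the UTRN exon 3–4 boundary, with β-actin as the endogenous control, and was quantified by ΔΔCT. Values are % UTRN relative to DMSO control (=100), with P value.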

[4] = Half life in mouse liver microsomes; format: ADME, Microsome
[5] = system: Mus musculus; assay: Tmax in CD1 mouse at 10 mg/kg, ip; format: ADME, organism-based; set-up: dose 10 mg/kg, route intraperitoneal; conditions: in vivo
In short: (§3)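 Male CD1 mice were dosed i.p. at 10 mg/kg in 95% PBS containing 0.1% Tween 20 and 5% DMSO. Plasma was sampled at 5–360 or 5–480 min. AUC is in μg.min/mL. Half-life was not calculated where the log concentration–time plot lacked a linear region of at least three points.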

[6] = system: Mus musculus; assay: Cmax in CD1 mouse at 10 mg/kg, ip; format: ADME, organism-based; set-up: dose 10 mg/kg, route intraperitoneal; conditions: in vivo; in short: as §3
[7] = system: Mus musculus; assay: Half life in CD1 mouse at 10 mg/kg, ip; format: ADME, organism-based; set-up: dose 10 mg/kg, route intraperitoneal; conditions: in vivo; in short: as §3
[8] = system: Mus musculus; assay: AUC in CD1 mouse at 10 mg/kg, ip; format: ADME, organism-based, Plasma; set-up: dose 10 mg/kg, route intraperitoneal; conditions: in vivo; in short: as §3
[9] = Aqueous solubility of the compound by turbidimetry; format: physicochemical; conditions: buffer
In short: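 Turbidimetric aqueous solubility, reported as the final test compound concentration.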

[10] = Half life in human liver microsomes; format: ADME, Microsome
[11] = species on record: Mus musculus; assay: Activation of UTRN promoter in mouse H2K cells assessed as upregulation of UTRN production at 3 uM after 48 hrs by luciferase reporter linked assay; format: functional; in short: as §1
[12] = species on record: Mus musculus; assay: Activation of UTRN promoter in mouse H2K cells assessed as upregulation of UTRN production at 3 uM after 72 hrs by RT-PCR analysis; format: functional; in short: as §2

Structure (SMILES)	EC50 [1]	further results
Cc1ccc(-c2nc3cc(NC(=O)C(C)C)ccc3o2)cc1		Activity [2]: 95%
CC(C)C(=O)N(C)c1ccc2oc(-c3ccc(Cl)cc3)nc2c1	> 30 µM	
CC(C)NC(=O)c1ccc2oc(-c3ccc(Cl)cc3)nc2c1	> 30 µM	
CC(C)S(=O)(=O)Nc1ccc2oc(-c3ccc(Cl)cc3)nc2c1	> 30 µM	
CC(C)CNc1ccc2oc(-c3ccc(Cl)cc3)nc2c1	> 30 µM	
C[C@H](N)C(=O)Nc1ccc2oc(-c3ccc(Cl)cc3)nc2c1		Activity [11]: 35%
CC(C)C(=S)Nc1ccc2oc(-c3ccc(Cl)cc3)nc2c1	> 30 µM	
CC(C)C(=O)Nc1ccc2oc(-c3ccc(Cl)cc3)cc2c1	> 30 µM	
Nc1ccc2oc(-c3ccc(Cl)c(Cl)c3)nc2c1		Activity [11]: 107%
CCC(=O)Nc1ccc2oc(-c3ccc(Cl)cc3)nc2c1		Activity [11]: 85%
CCCCC(=O)Nc1ccc2oc(-c3ccccc3)nc2c1		Activity [2]: 69%
O=C(Nc1ccc2oc(-c3ccccc3)nc2c1)c1ccccc1	> 30 µM	
O=C(Nc1ccc2oc(-c3ccc(Cl)cc3)nc2c1)c1ccccc1	> 30 µM	
O=C(CCc1ccccc1)Nc1ccc2oc(-c3ccc(Cl)cc3)nc2c1	> 30 µM	
COc1ccc(-c2nc3cc(NC(=O)C(C)C)ccc3o2)cc1		Activity [2]: 132%
CCN(CC)c1ccc(-c2nc3cc(NC(=O)C(C)C)ccc3o2)cc1		Activity [2]: 12%
CC(C)C(=O)Nc1ccc2oc(-c3ccc(C(F)(F)F)cc3)nc2c1		Activity [2]: 22%
CC(C)C(=O)Nc1ccc2oc(-c3ccc(Cl)cc3Cl)nc2c1		Activity [2]: 53%
CC(C)C(=O)Nc1ccc2oc(-c3cc(Cl)ccc3Cl)nc2c1	> 30 µM	
Cc1ccc(-c2nc3c(NC(=O)C(C)C)cccc3o2)cc1	> 30 µM	
CC(C)C(=O)Nc1cc2oc(-c3ccc(Cl)cc3)nc2cc1Cl	> 30 µM	
CC(C)C(=O)Nc1ccc2nc(-c3cccc(Cl)c3Cl)oc2c1	> 30 µM	

The next lines start with results.

EC50 [1]	Structure (SMILES)	further results
3 µM	CC(=O)Nc1ccc2oc(-c3ccccc3)nc2c1	
0.7 µM	Cc1cc2nc(-c3ccc(N)cc3O)oc2cc1C	Activity [3]: 144.8%; half-life [4]: 22 min; Tmax [5]: 5 min; Cmax [6]: 10.9 ng/mL; t1/2 [7]: 40.9 min; AUC [8]: 10 ng·h/mL; solubility kinetic [9]: 1 µM (≈ 0.254 µg/mL)
0.4 µM	CC(C)C(=O)Nc1ccc2oc(-c3ccc(Cl)cc3)nc2c1	half-life [4]: 19.3 min; half-life [10]: 286 min; Tmax [5]: 15 min; Cmax [6]: 2807 ng/mL; t1/2 [7]: 136 min; AUC [8]: 3820 ng·h/mL; solubility kinetic [9]: 3 µM (≈ 0.944 µg/mL)
0.9 µM	CCC(=O)c1ccc2oc(-c3ccc(Cl)cc3)nc2c1	half-life [4]: 13 min
10 µM	CC(C)C(=O)Nc1ccc2[nH]c(-c3ccc(Cl)cc3)nc2c1	
1.2 µM	CC(C)C(=O)Nc1ccc2sc(-c3ccc(Cl)cc3)nc2c1	
1 µM	CC(C)c1ccc2oc(-c3ccc(N)cc3O)nc2c1	
3.5 µM	Nc1ccc(-c2nc3cc(N)ccc3o2)c(O)c1	
1.5 µM	CC(C)C(=O)Nc1ccc2oc(-c3ccc(Cl)c(Cl)c3)nc2c1	Activity [12]: 128.2%
0.8 µM	CCC(=O)Nc1ccc2oc(-c3ccccc3)nc2c1	
3 µM	CCCC(=O)Nc1ccc2oc(-c3ccccc3)nc2c1	
0.8 µM	CC(C)C(=O)Nc1ccc2oc(-c3ccccc3)nc2c1	
3.5 µM	CCCC(=O)Nc1ccc2oc(-c3ccc(Cl)cc3)nc2c1	
5 µM	O=C(Cc1ccccc1)Nc1ccc2oc(-c3ccc(Cl)cc3)nc2c1	
0.9 µM	CC(C)C(=O)Nc1ccc2oc(-c3ccc(F)cc3)nc2c1	half-life [4]: 16.1 min
4.5 µM	CC(C)C(=O)Nc1ccc2oc(-c3cccc(Cl)c3)nc2c1	
1.1 µM	CC(C)C(=O)Nc1ccc2oc(-c3ccccc3Cl)nc2c1	
10 µM	CC(C)C(=O)Nc1ccc2oc(-c3cccc(Cl)c3Cl)nc2c1	
3 µM	CC(C)C(=O)Nc1ccc2nc(-c3ccc(Cl)cc3)oc2c1	
